In ChEMBL document CHEMBL1268809, “Optimisation of 2-cyano-pyrimidine inhibitors of cathepsin K: improving selectivity over hERG” (Bioorg Med Chem Lett, 2010):
Values after ≈ are worked out from the molar mass of the structure shown.

Experiments:
[1] = Oral bioavailability in Wistar rat at 10 mg/kg; type: ADME, organism-based; details: in vivo
Outline: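 Wistar rats were dosed iv at 2 mg/kg and po at 10 mg/kg. Oral bioavailability (F, %) was derived from the two routes.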

[2] = Oral bioavailability in Beagle dog at 1.96 mg/kg; details: in vivo
[3] = target: Cytochrome P450 2C19 (Homo sapiens, UniProt P33261); experiment: Inhibition of CYP2C19; type: ADME
Cytochrome P450 2C19, sequence (P33261 whole entry): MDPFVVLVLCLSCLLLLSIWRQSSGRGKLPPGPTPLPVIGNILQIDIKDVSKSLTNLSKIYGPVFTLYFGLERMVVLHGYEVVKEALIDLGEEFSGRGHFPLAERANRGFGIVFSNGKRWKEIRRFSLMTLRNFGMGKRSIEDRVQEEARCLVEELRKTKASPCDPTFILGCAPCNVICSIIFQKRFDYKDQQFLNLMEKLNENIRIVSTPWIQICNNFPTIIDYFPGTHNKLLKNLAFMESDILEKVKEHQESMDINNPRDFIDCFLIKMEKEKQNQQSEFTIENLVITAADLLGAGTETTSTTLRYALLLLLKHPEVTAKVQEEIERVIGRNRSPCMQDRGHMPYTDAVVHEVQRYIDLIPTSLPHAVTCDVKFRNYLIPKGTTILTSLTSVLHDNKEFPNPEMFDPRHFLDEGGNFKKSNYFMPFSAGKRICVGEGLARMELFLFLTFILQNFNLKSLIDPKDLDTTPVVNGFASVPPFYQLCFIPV

[4] = target: Cathepsin B (Homo sapiens, UniProt P07858); experiment: Inhibition of human recombinant cathepsin B
[5] = target: Cytochrome P450 3A4 (Homo sapiens, UniProt P08684); experiment: Inhibition of CYP3A4; type: ADME
Cytochrome P450 3A4, sequence (P08684 whole entry): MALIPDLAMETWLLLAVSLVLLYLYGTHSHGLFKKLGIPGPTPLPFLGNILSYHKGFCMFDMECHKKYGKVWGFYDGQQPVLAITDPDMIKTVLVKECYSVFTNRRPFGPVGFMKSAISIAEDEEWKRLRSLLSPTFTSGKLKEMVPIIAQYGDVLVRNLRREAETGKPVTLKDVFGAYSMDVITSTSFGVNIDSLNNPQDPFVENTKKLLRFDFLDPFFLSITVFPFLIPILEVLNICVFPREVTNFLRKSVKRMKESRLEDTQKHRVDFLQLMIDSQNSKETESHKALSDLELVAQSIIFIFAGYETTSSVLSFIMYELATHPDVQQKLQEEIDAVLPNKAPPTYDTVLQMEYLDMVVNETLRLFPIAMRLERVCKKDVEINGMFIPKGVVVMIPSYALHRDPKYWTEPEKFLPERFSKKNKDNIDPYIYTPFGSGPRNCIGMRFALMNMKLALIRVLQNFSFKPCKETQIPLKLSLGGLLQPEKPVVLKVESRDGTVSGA

[6] = target: Procathepsin L (Homo sapiens, UniProt P07711); experiment: Inhibition of human recombinant cathepsin L
Procathepsin L, sequence (P07711 whole entry): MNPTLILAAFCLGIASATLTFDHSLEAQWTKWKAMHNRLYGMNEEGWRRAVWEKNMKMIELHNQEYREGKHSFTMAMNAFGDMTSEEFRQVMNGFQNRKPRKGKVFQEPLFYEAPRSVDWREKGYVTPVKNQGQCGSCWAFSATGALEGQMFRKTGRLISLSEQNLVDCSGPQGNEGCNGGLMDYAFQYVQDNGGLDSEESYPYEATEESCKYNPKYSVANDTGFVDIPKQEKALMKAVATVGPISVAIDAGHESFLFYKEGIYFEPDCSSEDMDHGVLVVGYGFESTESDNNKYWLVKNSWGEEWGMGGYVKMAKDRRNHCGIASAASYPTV

[7] = Oral bioavailability in cynomolgus monkey at 4.63 mg/kg; details: in vivo
[8] = target: T1, Cytochrome P450 1A2 (Homo sapiens, UniProt P05177); experiment: Inhibition of CYP1A2; type: ADME
T1 sequence (P05177 whole entry): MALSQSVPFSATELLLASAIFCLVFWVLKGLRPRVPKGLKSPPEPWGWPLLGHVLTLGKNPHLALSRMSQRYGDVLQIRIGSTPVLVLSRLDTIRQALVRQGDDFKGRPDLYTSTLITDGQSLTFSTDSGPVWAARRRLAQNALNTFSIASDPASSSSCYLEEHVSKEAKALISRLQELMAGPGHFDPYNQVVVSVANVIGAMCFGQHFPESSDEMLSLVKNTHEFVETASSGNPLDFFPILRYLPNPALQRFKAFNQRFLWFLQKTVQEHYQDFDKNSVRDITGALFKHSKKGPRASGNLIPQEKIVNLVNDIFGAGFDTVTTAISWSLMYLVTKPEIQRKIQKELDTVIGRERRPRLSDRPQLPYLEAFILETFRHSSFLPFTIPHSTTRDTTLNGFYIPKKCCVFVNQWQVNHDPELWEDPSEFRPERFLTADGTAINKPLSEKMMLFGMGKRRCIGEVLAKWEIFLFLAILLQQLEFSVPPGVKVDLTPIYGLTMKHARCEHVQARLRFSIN

[9] = target: Cathepsin S (Homo sapiens, UniProt P25774); experiment: Inhibition of human recombinant cathepsin S
Cathepsin S, sequence (P25774 whole entry): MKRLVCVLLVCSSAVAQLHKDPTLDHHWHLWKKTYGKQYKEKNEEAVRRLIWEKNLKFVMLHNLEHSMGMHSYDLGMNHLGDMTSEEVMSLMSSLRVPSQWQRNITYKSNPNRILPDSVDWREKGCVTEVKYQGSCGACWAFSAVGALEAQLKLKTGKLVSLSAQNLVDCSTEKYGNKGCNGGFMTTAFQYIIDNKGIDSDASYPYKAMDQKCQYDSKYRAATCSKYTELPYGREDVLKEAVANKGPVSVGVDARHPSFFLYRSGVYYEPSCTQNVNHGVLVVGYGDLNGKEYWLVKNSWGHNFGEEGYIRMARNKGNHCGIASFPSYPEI

[10] = Solubility in pH 7.4 PBS solution; type: physicochemical
[11] = target: Cytochrome P450 2C9 (Homo sapiens, UniProt P11712); experiment: Inhibition of CYP2C9; type: ADME
Cytochrome P450 2C9, sequence (P11712 whole entry): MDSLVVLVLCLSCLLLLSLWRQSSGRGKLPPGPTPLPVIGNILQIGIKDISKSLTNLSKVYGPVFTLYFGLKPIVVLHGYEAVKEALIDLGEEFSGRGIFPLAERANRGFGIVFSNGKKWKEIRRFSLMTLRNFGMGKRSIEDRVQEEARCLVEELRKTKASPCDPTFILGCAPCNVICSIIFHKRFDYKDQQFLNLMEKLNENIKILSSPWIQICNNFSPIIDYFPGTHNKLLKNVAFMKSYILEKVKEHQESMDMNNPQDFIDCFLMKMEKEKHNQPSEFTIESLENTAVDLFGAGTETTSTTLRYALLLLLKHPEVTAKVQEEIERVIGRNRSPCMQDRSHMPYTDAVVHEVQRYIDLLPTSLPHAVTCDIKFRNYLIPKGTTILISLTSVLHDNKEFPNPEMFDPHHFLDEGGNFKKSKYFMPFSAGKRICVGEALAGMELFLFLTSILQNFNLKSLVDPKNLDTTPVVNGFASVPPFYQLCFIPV

[12] = target: Voltage-gated inwardly rectifying potassium channel KCNH2 (Homo sapiens, UniProt Q12809); experiment: Displacement of [3H] dofetilide from human ERG channel expressed in HEK293 cells; type: cell-based
Voltage-gated inwardly rectifying potassium channel KCNH2, sequence (Q12809 whole entry): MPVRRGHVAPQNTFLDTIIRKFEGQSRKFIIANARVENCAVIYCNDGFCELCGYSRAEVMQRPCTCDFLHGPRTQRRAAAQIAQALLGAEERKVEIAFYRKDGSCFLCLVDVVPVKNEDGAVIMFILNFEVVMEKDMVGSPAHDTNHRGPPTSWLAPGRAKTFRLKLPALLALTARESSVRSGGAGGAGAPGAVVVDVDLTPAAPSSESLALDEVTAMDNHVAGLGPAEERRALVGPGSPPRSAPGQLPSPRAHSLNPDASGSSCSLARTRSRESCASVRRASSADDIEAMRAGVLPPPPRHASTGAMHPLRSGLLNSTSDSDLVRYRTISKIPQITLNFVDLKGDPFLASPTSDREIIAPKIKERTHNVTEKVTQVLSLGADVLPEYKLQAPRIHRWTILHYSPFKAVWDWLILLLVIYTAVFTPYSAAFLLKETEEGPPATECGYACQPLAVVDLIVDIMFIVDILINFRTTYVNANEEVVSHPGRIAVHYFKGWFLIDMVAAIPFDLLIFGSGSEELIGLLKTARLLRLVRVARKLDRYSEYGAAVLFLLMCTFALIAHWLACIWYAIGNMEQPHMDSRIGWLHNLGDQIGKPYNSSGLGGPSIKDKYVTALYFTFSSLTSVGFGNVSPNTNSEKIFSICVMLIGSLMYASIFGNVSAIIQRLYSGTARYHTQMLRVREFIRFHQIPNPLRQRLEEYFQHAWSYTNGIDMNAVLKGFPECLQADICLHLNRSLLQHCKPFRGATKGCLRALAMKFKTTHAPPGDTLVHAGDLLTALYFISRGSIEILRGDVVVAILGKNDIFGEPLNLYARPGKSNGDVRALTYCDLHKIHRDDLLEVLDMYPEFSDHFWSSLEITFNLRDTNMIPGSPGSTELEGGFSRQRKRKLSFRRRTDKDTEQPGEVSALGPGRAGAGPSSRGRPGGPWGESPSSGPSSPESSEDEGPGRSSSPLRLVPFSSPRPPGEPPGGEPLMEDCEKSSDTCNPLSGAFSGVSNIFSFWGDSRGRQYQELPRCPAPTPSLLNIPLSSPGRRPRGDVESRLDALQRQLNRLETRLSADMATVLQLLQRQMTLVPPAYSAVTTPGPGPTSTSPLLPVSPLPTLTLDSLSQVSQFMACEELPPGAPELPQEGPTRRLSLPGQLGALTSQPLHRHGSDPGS

[13] = target: T2, Cathepsin K (Homo sapiens, UniProt P43235); experiment: Inhibition of human recombinant cathepsin K using Z-Phe-Arg-MCA substrate by fluorimetric assay
T2 sequence (P43235 whole entry): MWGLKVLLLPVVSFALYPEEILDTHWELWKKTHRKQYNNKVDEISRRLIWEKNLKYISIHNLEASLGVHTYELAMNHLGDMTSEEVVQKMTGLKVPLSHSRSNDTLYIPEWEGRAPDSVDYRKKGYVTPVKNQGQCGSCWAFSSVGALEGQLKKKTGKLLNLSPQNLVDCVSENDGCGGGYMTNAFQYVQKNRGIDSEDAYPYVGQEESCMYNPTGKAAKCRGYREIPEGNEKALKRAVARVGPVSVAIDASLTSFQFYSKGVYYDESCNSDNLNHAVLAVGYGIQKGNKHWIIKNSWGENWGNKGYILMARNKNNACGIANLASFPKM

[14] = Half life in plasma; type: ADME, cell-free
[15] = test system: Osteoclast; experiment: Inhibition of bone resorption in rabbit osteoclasts; type: functional, cell-based; details: Oryctolagus cuniculus

| IC50 [13] [nM] | SMILES | Ki [12] [nM] | also measured |
| --- | --- | --- | --- |
| 166 | N#Cc1nc(CCC(=O)O)cc(-c2cccc(C(F)(F)F)c2)n1 | > 10000 | – |
| 10 | COCCNCCCc1cc(-c2cccc(C(F)(F)F)c2)nc(C#N)n1 | 560 | – |
| 389 | CCC(CC)NC(=O)CCc1cc(-c2cccc(C(F)(F)F)c2)nc(C#N)n1 | – | – |
| 11 | N#Cc1nc(CCCNCc2nnn[nH]2)cc(-c2cccc(C(F)(F)F)c2)n1 | > 10000 | IC50 [15]: 1640 nM |
| 6 | CNCCCc1cc(-c2cccc(C(F)(F)F)c2)nc(C#N)n1 | – | – |
| 5 | N#Cc1nc(CCCNC2(C(N)=O)CCOCC2)cc(-c2cccc(C(F)(F)F)c2)n1 | > 10000 | half-life [14]: > 2.5 h |
| 30 | N#Cc1nc(CCCNCC(F)(F)F)cc(-c2cccc(C(F)(F)F)c2)n1 | 500 | – |

Continued, compound first:

| SMILES | IC50 [13] [nM] | Ki [12] [nM] | also measured |
| --- | --- | --- | --- |
| CC(C)(NCCCc1cc(-c2cccc(C(F)(F)F)c2)nc(C#N)n1)C(N)=O | – | – | bioavailability [1]: 29%; bioavailability [2]: 29%; IC50 [3]: > 35000 nM; IC50 [4]: 2510 nM; IC50 [5]: > 35000 nM; IC50 [6]: > 10000 nM; bioavailability [7]: 57%; IC50 [8]: > 35000 nM; IC50 [9]: 16 nM; solubility [10]: 393 µg/mL (≈ 1000 µM); IC50 [11]: > 35000 nM |
| N#Cc1nc(CCCN2CCCCC2)cc(-c2cccc(C(F)(F)F)c2)n1 | – | 160 | solubility [10]: 60 µg/mL (≈ 160 µM) |
| N#Cc1nc(CCCN2CCOCC2)cc(-c2cccc(C(F)(F)F)c2)n1 | 9 | 320 | – |
| N#Cc1nc(CCCNc2ccccn2)cc(-c2cccc(C(F)(F)F)c2)n1 | 3 | – | – |
| N#Cc1nc(CCCNC2(C(N)=O)CCC2)cc(-c2cccc(C(F)(F)F)c2)n1 | – | 2510 | – |
| CN1CCN(CCCc2cc(-c3cccc(C(F)(F)F)c3)nc(C#N)n2)CC1 | 10 | – | – |
| N#Cc1nc(CCCNCC(N)=O)cc(-c2cccc(C(F)(F)F)c2)n1 | – | 3980 | – |
| N#Cc1nc(CCCNC2(C(N)=O)CC2)cc(-c2cccc(C(F)(F)F)c2)n1 | – | 1580 | – |
| CCCc1cc(-c2cc(C(=O)N(C)C)cc(C(F)(F)F)c2)nc(C#N)n1 | – | > 10000 | – |
| CCCc1cc(-c2cc(C(=O)N(C)CCN(C)C)cc(C(F)(F)F)c2)nc(C#N)n1 | – | 710 | – |
| N#Cc1nc(CCCN2CCOC[C@H]2C(N)=O)cc(-c2cccc(C(F)(F)F)c2)n1 | 13 | > 10000 | half-life [14]: > 2.5 h |
| CCCc1cc(-c2cc(C(F)(F)F)ccc2C(=O)N(C)C)nc(C#N)n1 | 427 | – | – |
| CCCc1cc(-c2cc(C(=O)N(C)Cc3ccccc3)cc(C(F)(F)F)c2)nc(C#N)n1 | 9 | – | – |
| N#Cc1nc(CCCN2CCC(O)CC2)cc(-c2cccc(C(F)(F)F)c2)n1 | – | 1120 | – |
| CCCc1cc(-c2cc(C(=O)N(CCN(C)C)Cc3ccccc3)cc(C(F)(F)F)c2)nc(C#N)n1 | – | 120 | – |
| N#Cc1nc(CCCNCC(=O)O)cc(-c2cccc(C(F)(F)F)c2)n1 | – | > 10000 | – |
